pEC50: −log10 of the molar value. Activity calls are given as the source filed them. The rule behind the calls is not given here.
Assays:
[1] = Cytotoxicity against human Hep2 cells assessed as growth inhibition; type: functional; settings: HEp-2, read-out: ED50 (the source's name)
Method in brief: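 Human epidermoid carcinoma No. 2 (H.Ep. No. 2) cells grown in culture with compound. ED50 is the concentration that holds growth of treated cells to 50% of untreated controls.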

HEp-2 [2] = assay: Resistance ratio of ED50 for adenine phosphoribosyltransferase/adenosine kinase deficient 2-fluoro adenine/2-fluoro adenosine-resistant human Hep2 cells to ED50 for wild type human Hep2 cells; type: functional
[3] = Drug degradation in buffer assessed as formation of 3,6-Dihydro-3-beta-D-ribofuranosyl-7H-1,2,3-triazolo[4,5-d]-pyrimidine-7-thione at pH 7.3 after 6 days by HPLC analysis; type: physicochemical; settings: pH 7.3, 144 h
Method in brief: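 Conversion in pH 7.3 buffer, under conditions meant to mirror the cytotoxicity assay, followed by high-pressure liquid chromatography.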

L1210 [4] = assay: Antitumor activity against mouse L1210 cells allografted in BD2F1 mouse assessed as increase in life span at 90 mg/kg, ip administered 1 to 9 days measured on day 10 to 12 relative to control; type: functional; settings: route intraperitoneal
L1210 [5] = assay: Antitumor activity against mouse L1210 cells allografted in BD2F1 mouse assessed as increase in life span at 60 mg/kg, ip administered 1 to 9 days measured on day 10 to 12 relative to control; type: functional; settings: route intraperitoneal
L1210 [6] = assay: Antitumor activity against mouse L1210 cells allografted in BD2F1 mouse assessed as increase in life span at 40 mg/kg, ip administered 1 to 9 days measured on day 10 to 12 relative to control; type: functional; settings: route intraperitoneal
HEp-2 [7] = assay: Resistance ratio of ED50 for adenosine kinase deficient 6-(methylthio)purine ribonucleoside-resistant human Hep2 cells to ED50 for wild type human Hep2 cells; type: functional
Method in brief: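 ED50 is measured as growth inhibition to 50% of untreated controls in an H.Ep. No. 2 subline resistant to 6-(methylthio)purine ribonucleoside that lacks adenosine kinase. It is divided by the ED50 in the sensitive (wild) H.Ep. No. 2 line.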

L1210 [8] = assay: Antitumor activity against mouse L1210 cells allografted in ip dosed BD2F1 mouse assessed as increase in life span administered 1 to 9 days measured on day 10 to 12 relative to control; type: functional
HEp-2 [9] = assay: Cytotoxicity against human Hep2 cells assessed as growth inhibition at 50 uM; type: functional, cell-based
HEp-2 [10] = assay: Resistance ratio of ED50 for hypoxanthine-guanine phosphoribosyl transferase/adenosine kinase deficient 6-mercaptopurine/6-(methylthio)purine ribonucleoside-resistant human Hep2 cells to ED50 for wild type human Hep2 cells; type: functional

CCCCNc1ncnc2c1nnn2[C@@H]1O[C@H](CO)[C@@H](O)[C@H]1O
pEC50 [1]: 6.52

CCSc1ncnc2c1nnn2[C@@H]1O[C@H](CO)[C@@H](O)[C@H]1O
pEC50 [1]: 7.00
Ratio ED50 (HEp-2 [2]): 300

Nc1ncnc2nn([C@@H]3O[C@H](CO)[C@@H](O)[C@H]3O)nc12
pEC50 [1]: < 4.15

CSc1ncnc2[nH]nnc12
pEC50 [1]: < 3.52

OC[C@H]1O[C@@H](Nc2ncnc3snnc23)[C@H](O)[C@@H]1O
Stability [3]: Stable
pEC50 [1]: 7.00
ILS at 90 mg/kg (L1210 [4]): 36%
ILS at 60 mg/kg (L1210 [5]): 28%
ILS at 40 mg/kg (L1210 [6]): 25%

CSc1ncnc2nn([C@@H]3O[C@H](CO)[C@@H](O)[C@H]3O)nc12
pEC50 [1]: 5.22

COc1ncnc2c1nnn2[C@@H]1O[C@H](CO)[C@@H](O)[C@H]1O
pEC50 [1]: 6.52
Ratio ED50 (HEp-2 [7]): 6
Ratio ED50 (HEp-2 [2]): 6
ILS (L1210 [8]): 29%

Nc1ncnc2snnc12
growth inhibition (GI) (HEp-2 [9]): inactive

CSc1ncnc2c1nnn2[C@@H]1O[C@H](CO)[C@@H](O)[C@H]1O
pEC50 [1]: 7.70
Ratio ED50 (HEp-2 [7]): 2000
Ratio ED50 (HEp-2 [2]): 3000
ILS (L1210 [8]): 23%

CSc1ncnc2nn([C@@H]3O[C@H](COC(C)=O)[C@@H](OC(C)=O)[C@H]3OC(C)=O)nc12
pEC50 [1]: 5.15

OC[C@H]1O[C@@H](n2nnc3c(S)ncnc32)[C@H](O)[C@@H]1O
pEC50 [1]: 6.00
Ratio ED50 (HEp-2 [7]): 90
Ratio ED50 (HEp-2 [2]): 40

CSc1ncnc2c1nnn2[C@@H]1O[C@H](COC(C)=O)[C@@H](OC(C)=O)[C@H]1OC(C)=O
pEC50 [1]: 6.30

Nc1ncnc2c1nnn2[C@@H]1O[C@H](CO)[C@@H](O)[C@H]1O
pEC50 [1]: 6.10
Ratio ED50 (HEp-2 [7]): 2
Ratio ED50 (HEp-2 [2]): 2
Ratio ED50 (HEp-2 [10]): 60
ILS (L1210 [8]): 39%

CCOc1ncnc2c1nnn2[C@@H]1O[C@H](CO)[C@@H](O)[C@H]1O
pEC50 [1]: 7.00
Ratio ED50 (HEp-2 [7]): 20

CC(C)=CCNc1ncnc2c1nnn2[C@@H]1O[C@H](CO)[C@@H](O)[C@H]1O
pEC50 [1]: > 5.52
